The nature of data set [1]: Toxicity in male rat assessed as increase in body weight at 30 mg/kg, po administered for 14 days. As to conditions: in vivo, 336 h.
Data set [2] can be described thus: Partial agonist activity at muscarinic M2/M3 receptor in Hartley guinea pig ileum assessed as stimulation of contraction relative to carbachol. It counts as tissue-based, Cavia porcellus. In a few lines:
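Agonist mode used a guinea pig ileum tissue bath with the compound applied alone. Concentration–response curves were run with or without the non-selective muscarinic antagonist atropine. Contraction was expressed relative to the maximal carbachol response.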

Data set [3] is described as follows: Unbound plasma concentration in […] in Sprague-Dawley rat model at 3.2 mg/kg, sc measured after 1.67 hrs. It counts as ADME, organism-based. As to conditions: in vivo. In a few lines:
(§1)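 Randomly selected animals (N=2/dose) at the end of the rat PPI study, T = 1.67 h. Dosed subcutaneously as a suspension in 0.5% methylcellulose in water. Plasma and brain concentrations were averaged.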

Data set [4] in a line: Toxicity in female rat assessed as increase in food intake at 15 mg/kg, po administered for 14 days. Format: organism-based. As to conditions: in vivo, 336 h, time 14 day. In a few lines: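 Two-week repeat-dose toxicity study in rats. Oral dosing in 0.5% methylcellulose at 3, 10, 30 (males)/15 (females) mg/kg, N=4/sex/dose. Food intake, body weight gain and histopathology were assessed.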

In data set [5] the target is T1, Muscarinic acetylcholine receptor M1 (Homo sapiens, UniProt P11229).
T1 sequence (P11229 whole entry): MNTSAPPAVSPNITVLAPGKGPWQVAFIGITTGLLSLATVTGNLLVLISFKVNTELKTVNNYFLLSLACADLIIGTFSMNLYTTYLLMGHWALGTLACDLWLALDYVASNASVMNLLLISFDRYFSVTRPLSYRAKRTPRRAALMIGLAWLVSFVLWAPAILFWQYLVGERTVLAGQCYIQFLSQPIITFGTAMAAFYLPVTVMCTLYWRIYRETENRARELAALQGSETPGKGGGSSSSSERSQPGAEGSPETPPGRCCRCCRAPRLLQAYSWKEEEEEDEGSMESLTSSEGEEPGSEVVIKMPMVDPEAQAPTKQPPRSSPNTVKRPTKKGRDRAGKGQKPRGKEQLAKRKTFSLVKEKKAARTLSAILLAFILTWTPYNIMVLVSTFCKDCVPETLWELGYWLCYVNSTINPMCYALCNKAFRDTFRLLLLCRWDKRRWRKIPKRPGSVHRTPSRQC
The experiment in a line: Positive allosteric modulation of muscarinic M1 receptor (unknown origin) expressed in CHO cells assessed as increase in Ach-induced accumulation of inositol phosphate accumulation measured after 30 mins by HTRF assay. Format: functional, cell-based. For orientation: TR-FRET usually uses a lanthanide donor and a delayed reading to cut background.

Data set [6] is described as follows: Unbound brain concentration in […] in Sprague-Dawley rat model at 3.2 mg/kg, sc measured after 1.67 hrs. It counts as ADME, organism-based. The following applies: in vivo. In a few lines:
as §1

Data set [7] can be described thus: Unbound plasma concentration in amphetamine-induced C57BL/6J mouse model of hyperlocomotion at 0.32 mg/kg, sc measured after 1 hr. As to conditions: in vivo. Format: ADME, organism-based. The method, boiled down:
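Satellite PK animals from the mouse aLMA study, N=2/dose. Dosed subcutaneously with a solution in 5/15/80 DMSO/Solutol/water. Plasma and brain were sampled at T = 1 h.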

Data set [8] is described as follows: Toxicity in male Beagle dog assessed as effect on cardiac contractility at 3 mg/kg, po administered as single dose observed upto 9 hrs post last dose by telemetry. As to conditions: in vivo. Format: organism-based, Canis lupus familiaris. The method, boiled down: (§2)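 Crossover telemetry study in dogs at three oral doses (0.3, 1 and 3 mg/kg), N=4. Endpoints were blood pressure, maximum systolic left ventricular pressure, LV +dP/dt max, activity, heart rate, and RR, QT and QTc intervals, followed up to 9 h post dose.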

The test system of another data set is Rattus norvegicus. As to the kind of experiment: Reversal of scopolamine-induced memory impairment in Wistar rat model at 0.32 mg/kg, po administered 15 min before training followed by 30 mins later administration with scopolamine measured after 24 hrs by Morris water maze test.
Data set [9] is described as follows: fCmax in dog at 15 mg/kg, po using spray-dried dispersion formulation. It counts as ADME, organism-based, Canis lupus familiaris. The following applies: in vivo.
In data set [10] the target is T2, Muscarinic acetylcholine receptor M2 (Homo sapiens, UniProt P08172).
T2 sequence (P08172 whole entry): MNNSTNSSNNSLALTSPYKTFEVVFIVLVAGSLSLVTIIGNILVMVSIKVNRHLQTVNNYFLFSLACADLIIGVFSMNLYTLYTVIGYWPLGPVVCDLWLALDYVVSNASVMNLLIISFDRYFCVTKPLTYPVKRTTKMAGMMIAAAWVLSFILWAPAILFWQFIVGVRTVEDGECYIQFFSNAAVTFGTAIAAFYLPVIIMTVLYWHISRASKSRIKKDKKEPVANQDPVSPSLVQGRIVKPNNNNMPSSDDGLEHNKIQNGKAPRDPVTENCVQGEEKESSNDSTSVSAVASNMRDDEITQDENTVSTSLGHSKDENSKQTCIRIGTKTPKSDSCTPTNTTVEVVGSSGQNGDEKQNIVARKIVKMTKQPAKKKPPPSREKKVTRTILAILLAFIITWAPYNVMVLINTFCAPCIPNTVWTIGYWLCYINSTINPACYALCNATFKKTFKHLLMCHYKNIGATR
As to the kind of experiment: Positive allosteric modulation of muscarinic M2 receptor (unknown origin) assessed as increase in ACh-induced displacement of [3H]-NMS from M2 receptor. The method, boiled down: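 Cell lines expressing M2 or M3 were used for [3H]NMS binding. Inhibition of binding by ACh was measured in the presence of fixed compound concentrations of 10, 3, 1, 0.3, 0.1 and 0 µM.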
(Loss of bound radioactivity is the signal in a displacement assay; it reports binding, not function.)

The nature of data set [11]: Toxicity in dog assessed as salivation at 45 mg/kg, po using spray-dried dispersion formulation measured after 45 mins. Format: organism-based, Canis lupus familiaris. As to conditions: in vivo, 0.75 h.
Data set [12] can be described thus: Fraction unbound in Beagle dog plasma. Format: ADME, Canis lupus familiaris.
The subject of another data set is Mus musculus. The experiment in a line: In vivo positive allosteric modulation of muscarinic M1 receptor in CD-1 mouse assessed as increase in ACh-induced IP-1 levels in […] tissue administered subcutaneously measured after 2 hrs by HTRF assay. Format: functional, organism-based. The method, boiled down:
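Mice were dosed subcutaneously with a solution in 5/15/80 DMSO/Solutol/water across a 0.1–10 mg/kg dose series. IP1 accumulation in striatum was measured over a 2 h treatment and expressed as fold increase over baseline for each animal. Compound levels were measured in striatal tissue at 2 h (N=5/dose), and unbound brain concentration was derived from these.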

Data set [13] can be described thus: Toxicity in male Beagle dog assessed as effect on heart rate at 3 mg/kg, po observed upto 9 hrs post last dose by telemetry. It counts as organism-based, Canis lupus familiaris. As to conditions: in vivo. The method, boiled down: as §2
Data set [14] in a line: Ratio of fAUC in brain to plasma of scopolamine-induced Wistar rat model at 0.1 mg/kg, po measured after 1 hr. Format: ADME, organism-based. As to conditions: brain and plasma, read-out: Ratio AUC.
Data set [15] is described as follows: Toxicity in dog assessed as convulsion at 45 mg/kg, po using spray-dried dispersion formulation measured after 45 mins. It counts as organism-based, Canis lupus familiaris. As to conditions: in vivo, 0.75 h. The method, boiled down: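 Dogs received single escalating oral doses as a spray-dried dispersion (10% drug loading with HPMCAS-M). The dispersion was suspended in 0.5 wt% methylcellulose/0.5 wt% HPMCAS in 20 mM tris buffer, pH 7.4. One dog per sex per dose was used, and clinical signs were recorded.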

Data set [16] is described as follows: Unbound plasma concentration in CD-1 mouse at 10 mg/kg, sc measured after 2 hrs by LC-MS/MS analysis. It counts as ADME, organism-based. The following applies: in vivo.
Data set [17] is described as follows: Toxicity in male rat assessed as increase in food intake at 30 mg/kg, po administered for 14 days. The following applies: in vivo, 336 h.
A short description of data set [18]: Unbound brain concentration in scopolamine-induced Wistar rat model at 0.32 mg/kg, po measured after 1 hr. Format: ADME, organism-based. The following applies: in vivo.

The record followed here is ChEMBL document CHEMBL4715734, “Discovery of the Potent and Selective M1 PAM-Agonist N-[(3R,4S)-3-Hydroxytetrahydro-2H-pyran-4-yl]-5-methyl-4-[4-(1,3-thiazol-4-yl)benzyl]pyridine-2-carboxamide (PF-06767832): Evaluation of Efficacy and Cholinergic Side Effects” (J Med Chem, 2016).

The source made the active and inactive calls. No cut-off for these calls is given here.

What is called Emax is the size of the effect at its maximum, as opposed to the concentration needed. For orientation: EC50 means the midpoint of the concentration-response curve. In the case of `Cc1cnc(C(=O)N[C@H]2CCOC[C@@H]2O)cc1Cc1ccc(-c2cscn2)cc1`, the Activity result in [1] is “Non-Toxic”; in data set [4] it was “Non-Toxic”; in data set [8] it was “Toxic”; in data set [10], “Not Active”; in [11] it was “Toxic”; in the data set on Mus musculus, “Dose-dependent effect”. In addition, the Activity in data set [13] is listed as 25 bpm; in data set [15] it was “Toxic”; in [17], “Non-Toxic”. In addition, the Emax in [2] stood at 77%. Moreover, the “Cp(f)” value in data set [3] worked out at 123 nM; in data set [7], 23.4 nM; in data set [16], 574 nM. Besides, in data set [5], the EC50 worked out at 0.447 µM. Besides, the “Drug uptake(free)” value in data set [6] was determined as 44.4 nM; in [18], 1.3 nM. Further, in the data set on Rattus norvegicus, the outcome was Active. This compound also gave a fCmax in [9] of 1050 nM. For the same compound, the Fu in [12] was 8.1%. Further, in [14], the Kp uu at 1 h was 0.34.
